Where “and” joins values, the source holds several entries; their conditions need not be identical. Equal values may be shown once. Entries after “also recorded” stand apart in the source; their conditions may differ.

This note sets out measurements from article PMC2413043 (The Journal of Experimental Medicine, 2008).

The test system of one data set is RAW macrophages. Nature of the data set: Cytotoxicity of MAPK inhibitors. The format is cell-based, mouse. The following applies: unpublished data.
The next data set deals with p300 HAT domain. Nature of the data set: In vitro acetylation of MKP-1 docking domain peptides by p300. The class given is biochemical. The following applies: recombinant p300 HAT domain, labelled acetyl-CoA, 30°C 10 min, autoradiography.
In a further data set the test system is NOS2. Nature of the data set: NOS2 protein levels by immunoblot in RAW cells. The class given is cell-based, mouse. The following applies: macrophages, TLR agonist 16 h. The method in brief:
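RAW 264.7 cells were handled in two ways. For agonist response, cells were exposed to the TLR agonists PGN, poly(I:C), LPS or E. coli for 16 h, with or without TSA. For TSA dose-response, cells were pretreated with increasing TSA for 1 h, then given LPS 100 ng/ml for 6 h, with ERα as the blot control. In both, lysates were immunoblotted for NOS2.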

The test system of a further data set is HEK293 cells. The data set is described as follows: Acetylation of HA-MKP-1 in HEK293 cells. The class given is cell-based. The following applies: IP acetyl-lysine, blot HA.
The next data set in a line: MKP-1 catalytic. The class given is biochemical. The following applies: OMFP, A 477 nm, 30°C, 0–40 min, n = 2 ± SD. A digest of the protocol: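 Recombinant MKP-1 (0.66 μg) was acetylated or not with recombinant p300 HAT (2.5 μg) and 5 μl of 1 mM acetyl-CoA stock for 30 min at 30°C. Recombinant p38 (2 μg) or control was added for 1 h at 30°C. The substrate 3-O-methylfluorescein phosphate was then added and A477 nm monitored at 30°C. n = 2, ± SD.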

The next data set concerns p38. Nature of the data set: Phospho-p38 in MKP-1 KO MEFs rescued with MKP-1. The class given is cell-based, mouse. The following applies: 4-HT, then LPS and TSA 1 h. A digest of the protocol:
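MKP-1−/− fibroblasts were immortalized with SV40 T-antigen and transfected with MKP-1(WT)-ERα or MKP-1(K57R)-ERα. Expression was induced with 200 nM 4-hydroxytamoxifen, then cells were treated with LPS and TSA for 1 h. Lysates were immunoblotted for phospho-p38, total p38 and the ER tag.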

The subject of a further data set is phospho-p38. Nature of the data set: Dephosphorylation of recombinant phospho-p38 by recombinant MKP-1. The following applies: for dephosphorylation of phospho-p38, without p300: recombinant MKP-1, immunoblot; for dephosphorylation of phospho-p38, effect of adding p300: recombinant MKP-1 acetylated with p300, immunoblot. The format is biochemical. A digest of the protocol: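 Recombinant His-MKP-1 made from pRSET-His-MKP-1 by in vitro transcription and translation. It was incubated with recombinant p300 and cold acetyl-CoA, or with control. It was then incubated with recombinant phospho-p38, and remaining phospho-p38 was detected by immunoblotting.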
(In general: In western blotting, separated proteins are transferred to a membrane and probed.)

In a further data set the test system is TNF-α. Nature of the data set: LPS-induced TNF-α RNA in MKP-1 KO MEFs rescued with MKP-1. The class given is cell-based, mouse. The following applies: 4-HT, then LPS and TSA 1 h; RT-PCR.

For the molecule `C[S+]([O-])c1ccc(-c2nc(-c3ccncc3)c(-c3ccc(F)cc3)[nH]2)cc1` (centres unmarked) [SB203580], the cytotoxicity entry in the data set with RAW macrophages is given as “not cytotoxic”.
Same read-out and setting: then `Oc1c2ccccc2c2c3c(cccc13)N=N2` [SP600125], with “not cytotoxic”; and `N#CC(=C(/N)Sc1ccccc1N)/C(C#N)=C(/N)Sc1ccccc1N` [U0126], with “not cytotoxic”.
With “RFSTIVRRRAKGAMGLEHIVPNAELRGRLLA [MKP-1(47–76)(WT)]”, in the data set with p300 HAT domain, the “acetylation of peptide by p300” value was “p300 acetylates MKP-1(47–76)”.
On the same count and under the same terms, then “RFSTIVRRRARGAMGLEHIVPNAELRGRLLA [MKP-1(47–76)(K57R)]”, with “p300 cannot acetylate MKP-1(47–76)(K57R)”.
For peptidoglycan, the “NOS2 expression, activation by TLR agonist alone” value in the data set on NOS2 is on record as “can activate NOS2 expression in macrophages”.

B1: HA-MKP-1(K57R) (protein, UniProt P28562 1-367, looked up, variant K57R)
Dual specificity protein …: MVMEVGTLDAGGLRALLGERAAQCLLLDCRSFFAFNAGHIAGSVNVRFSTIVRRRARGAMGLEHIVPNAELRGRLLAGAYHAVVLLDERSAALDGAKRDGTLALAAGALCREARAAQVFFLKGGYEAFSASCPELCSKQSTPMGLSLPLSTSVPDSAESGCSSCSTPLYDQGGPVEILPFLYLGSAYHASRKDMLDALGITALINVSANCPNHFEGHYQYKSIPVEDNHKADISSWFNEAIDFIDSIKNAGGRVFVHCQAGISRSATICLAYLMRTNRVKLDEAFEFVKQRRSIISPNFSFMGQLLQFESQVLAPHCSAEAGSPAMAVLDRGTSTTTVFNFPVSIPVHSTNSALSYLQSPITTSPSC
modifications: HA tag
As for B1, the “acetylation of HA-MKP-1 in cells in response to LPS and TSA” value with HEK293 cells was “MKP-1(K57R) is not”.

B2: MKP-1: Recombinant MKP-1, acetylated or not with p300 and acetyl-CoA (protein, UniProt P28562 1-367, looked up)
Dual specificity protein …: MVMEVGTLDAGGLRALLGERAAQCLLLDCRSFFAFNAGHIAGSVNVRFSTIVRRRAKGAMGLEHIVPNAELRGRLLAGAYHAVVLLDERSAALDGAKRDGTLALAAGALCREARAAQVFFLKGGYEAFSASCPELCSKQSTPMGLSLPLSTSVPDSAESGCSSCSTPLYDQGGPVEILPFLYLGSAYHASRKDMLDALGITALINVSANCPNHFEGHYQYKSIPVEDNHKADISSWFNEAIDFIDSIKNAGGRVFVHCQAGISRSATICLAYLMRTNRVKLDEAFEFVKQRRSIISPNFSFMGQLLQFESQVLAPHCSAEAGSPAMAVLDRGTSTTTVFNFPVSIPVHSTNSALSYLQSPITTSPSC
modifications: optionally acetylated
Turning to B2, the “phosphatase activity, effect of recombinant p38” value in “MKP-1 catalytic” is reported as “increases the phosphatase activity of MKP-1”. The “increase of phosphatase activity by acetylation in the presence of p38” value in the data set “MKP-1 catalytic” (p300 and acetyl-CoA 30 min at 30°C, then p38 1 h at 30°C) was ~125% and > 100%. In addition, the “phosphatase activity, effect of acetylation without p38” value in the data set “MKP-1 catalytic” (p300 and acetyl-CoA) is given as “negligible effect on phosphatase activity; also recorded: does not affect phosphatase activity of the enzyme alone”.

B3: MKP-1(K57R) (protein, UniProt P28562 1-367, looked up, variant K57R)
Dual specificity protein …: MVMEVGTLDAGGLRALLGERAAQCLLLDCRSFFAFNAGHIAGSVNVRFSTIVRRRARGAMGLEHIVPNAELRGRLLAGAYHAVVLLDERSAALDGAKRDGTLALAAGALCREARAAQVFFLKGGYEAFSASCPELCSKQSTPMGLSLPLSTSVPDSAESGCSSCSTPLYDQGGPVEILPFLYLGSAYHASRKDMLDALGITALINVSANCPNHFEGHYQYKSIPVEDNHKADISSWFNEAIDFIDSIKNAGGRVFVHCQAGISRSATICLAYLMRTNRVKLDEAFEFVKQRRSIISPNFSFMGQLLQFESQVLAPHCSAEAGSPAMAVLDRGTSTTTVFNFPVSIPVHSTNSALSYLQSPITTSPSC
Regarding B3, the “effect of TSA on phospho-p38 in MKP-1 KO MEFs after ectopic expression” value in the data set with p38 is “cannot restore the effects of TSA upon phospho-p38”. In addition, in the data set with phospho-p38, the “dephosphorylation of phospho-p38, without p300” value was “can decrease the phosphorylation of p38” and the “dephosphorylation of phospho-p38, effect of adding p300” value is “no further effect on MKP-1 dephosphorylation of p38”. Moreover, the “effect of TSA on LPS-induced TNF-α in MKP-1 KO MEFs after ectopic expression” value in the data set on TNF-α is “not with MKP-1(K57R)”.

B4: MKP-1(WT): recombinant or ectopically expressed wild-type MKP-1 (protein)
chain: MVMEVGILDAGGLRALLREGAAQCLLLDCRSFFAFNAGHIAGSVNVRFSTIVRRRAKGAMGLEHIVPNAELRGRLLAGAYHAVVLLDERSASLDGAKRDGTLALAAGALCREARSTQVFFLQGGYEAFSASCPELCSKQSTPTGLSLPLSTSVPDSAESGCSSCSTPLYDQGGPVEILSFLYLGSAYHASRKDMLDALGITALINVSANCPNHFEGHYQYKSIPVEDNHKADISSWFNEAIDFIDSIKDAGGRVFVHCQAGISRSATICLAYLMRTNRVKLDEAFEFVKQRRSIISPNFSFMGQLLQFESQVLAPHCSAEAGSPAMAVLDRGTSTTTVFNFPVSIPVHPTNSALNYLKSPITTSPSC
modifications: left off: ERα ligand-binding domain, end not stated, kept
In the case of B4, the “effect of TSA on phospho-p38 in MKP-1 KO MEFs after ectopic expression” value in the data set on p38 was “restores the ability of TSA to decrease phospho-p38 levels”. For the same molecule, in the data set with phospho-p38, the “dephosphorylation of phospho-p38, without p300” value is given as “reduces phosphorylation of p38” and the “dephosphorylation of phospho-p38, effect of adding p300” value is listed as “further decrease in phosphorylation of p38”.
